Measured values published in ChEMBL document CHEMBL1123026, “Preparation and antiarthritic and analgesic activity of 4,5-diaryl-2-(substituted thio)-1H-imidazoles and their sulfoxides and sulfones” (1985).

Experiments:
Type in all cases: functional
Mus musculus [1] = test: Effective dose by mouse phenyl-p-benzoquinone writhing (PQW)assay after peroral administration; activity value ranges from (38.0-118.0); settings: po
Method in brief: (§1)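 Fasted (17-21 h) female white mice, 5-20 per double-blind test, dosed orally with compound suspended in 1% methylcellulose. 0.20 mL aqueous 0.01% phenyl-p-benzoquinone given i.p. 6 min before a 10-min observation for stretching/writhing. ED50 (dose protecting 50% of mice) calculated by the moving-average method.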

Mus musculus [2] = test: Effective dose by mouse phenyl-p-benzoquinone writhing (PQW)assay after peroral administration; activity value ranges from (1.9-10.1); settings: po; method in brief: as §1
Mus musculus [3] = test: Effective dose by mouse phenyl-p-benzoquinone writhing (PQW)assay after peroral administration; activity value ranges from (0.48-1.53); settings: po
Rattus norvegicus [4] = test: Effective dose determined against rat adjuvant arthritis after peroral administration; settings: po
Method in brief: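 Male Lewis rats (130-150 g) given 0.1 mL Mycobacterium butyricum adjuvant (5 mg/mL in mineral oil) s.c. into the right hind paw; arthritis developed for 2 weeks. Groups of 10 matched for severity were dosed orally by gavage in PVA-acacia vehicle (10 mL/kg) for 7 days. Uninjected left paw volume was measured the day after the last dose. Percent decrease was calculated vs arthritic and nonarthritic controls. ED50 was read from a visually fitted semilog dose-response line.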

Mus musculus [5] = test: Effective dose by mouse phenyl-p-benzoquinone writhing (PQW)assay after peroral administration; 0.23-0.53; settings: po
Mus musculus [6] = test: Effective dose by mouse phenyl-p-benzoquinone writhing (PQW)assay after peroral administration; activity value ranges from (49.8-84.8); settings: po; method in brief: as §1
Mus musculus [7] = test: Effective dose by mouse phenyl-p-benzoquinone writhing (PQW)assay after peroral administration; activity value ranges from (7.7-33.2); settings: po; method in brief: as §1
Mus musculus [8] = test: Effective dose by mouse phenyl-p-benzoquinone writhing (PQW)assay after peroral administration; activity value ranges from (15.7 - 101.9); settings: po; method in brief: as §1
Mus musculus [9] = test: Effective dose by mouse phenyl-p-benzoquinone writhing (PQW)assay after peroral administration; 4.5-25.9; settings: po
Mus musculus [10] = test: Effective dose against mouse phenyl-p-benzoquinone writhing (PQW)assay, peroral administration; activity value ranges from (21.9-110); settings: po
Mus musculus [11] = test: Effective dose by mouse phenyl-p-benzoquinone writhing (PQW)assay after peroral administration; 0.16-0.57; settings: po
Mus musculus [12] = test: Effective dose by mouse phenyl-p-benzoquinone writhing (PQW)assay after peroral administration; activity value ranges from (9.2 - 43.6); settings: po; method in brief: as §1
Mus musculus [13] = test: Effective dose by mouse phenyl-p-benzoquinone writhing (PQW)assay after peroral administration; activity value ranges from (2.7-11.8); settings: po; method in brief: as §1
Mus musculus [14] = test: Effective dose by mouse phenyl-p-benzoquinone writhing (PQW)assay after peroral administration; activity value ranges from (7.5-51.9); settings: po; method in brief: as §1
Mus musculus [15] = test: Effective dose determined by mouse phenyl-p-benzoquinone writhing (PQW) assay after peroral administration; settings: po; method in brief: as §1
Rattus norvegicus [16] = test: Decrease in paw volume was evaluated at dose 150 mg/kg
Method in brief: (§2)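 Male Lewis rats (130-150 g) got 0.1 mL adjuvant (heat-killed Mycobacterium butyricum, 5 mg/mL in mineral oil) subplantar in the right hind paw and were left 2 weeks. Groups of 10 matched for severity were dosed orally by gavage (PVA-acacia vehicle, 10 mL/kg) for 7 days. Uninjected left hind paw volume was read the next day. % decrease = (arthritic control − treated)/(arthritic − nonarthritic control) × 100; Student's t-test.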

Mus musculus [17] = test: Effective dose by mouse phenyl-p-benzoquinone writhing (PQW)assay after peroral administration; activity value ranges from (25.5-94.1); settings: po; method in brief: as §1
Rattus norvegicus [18] = test: Decrease in paw volume by the effect of compound at a dose of 1 mg/kg; method in brief: as §2
Mus musculus [19] = test: Effective dose by mouse phenyl-p-benzoquinone writhing (PQW)assay after peroral administration; activity value ranges from (20.2-79.4); settings: po; method in brief: as §1
Mus musculus [20] = test: Effective dose by mouse phenyl-p-benzoquinone writhing (PQW)assay after peroral administration; 6.5-42.8; settings: po
Mus musculus [21] = test: Effective dose by mouse phenyl-p-benzoquinone writhing (PQW)assay after peroral administration; 30.9-197.0; settings: po
Mus musculus [22] = test: Effective dose by mouse phenyl-p-benzoquinone writhing (PQW)assay after peroral administration; activity value ranges from (0.9-4.5); settings: po
Mus musculus [23] = test: Effective dose by mouse phenyl-p-benzoquinone writhing (PQW)assay after peroral administration; activity value ranges from (10.2-45.9); settings: po; method in brief: as §1
Mus musculus [24] = test: Effective dose by mouse phenyl-p-benzoquinone writhing (PQW)assay after peroral administration; 14.9-77.8; settings: po
Mus musculus [25] = test: Effective dose by mouse phenyl-p-benzoquinone writhing (PQW)assay after peroral administration; activity value ranges from (0.23-1.22); settings: po
Mus musculus [26] = test: Effective dose by mouse phenyl-p-benzoquinone writhing (PQW)assay after peroral administration; 26.7-130; settings: po
Mus musculus [27] = test: Effective dose by mouse phenyl-p-benzoquinone writhing (PQW)assay after peroral administration; 20.6-296.0; settings: po
Mus musculus [28] = test: Effective dose by mouse phenyl-p-benzoquinone writhing (PQW)assay after peroral administration; 51.5-243; settings: po
Rattus norvegicus [29] = test: Decrease in paw volume by the effect of compound at a dose of 10 mg/kg; method in brief: as §2
Mus musculus [30] = test: Effective dose by mouse phenyl-p-benzoquinone writhing (PQW)assay after peroral administration; 16.7-121.5; settings: po
Mus musculus [31] = test: Effective dose by mouse phenyl-p-benzoquinone writhing (PQW)assay after peroral administration; activity value ranges from (16.2-99); settings: po; method in brief: as §1
Mus musculus [32] = test: Effective dose by mouse phenyl-p-benzoquinone writhing (PQW)assay after peroral administration; activity value ranges from (5.9 - 17.1); settings: po; method in brief: as §1
Mus musculus [33] = test: Effective dose by mouse phenyl-p-benzoquinone writhing (PQW)assay after peroral administration; activity value ranges from (2.8-10.9); settings: po; method in brief: as §1
Mus musculus [34] = test: Effective dose by mouse phenyl-p-benzoquinone writhing (PQW)assay after peroral administration; activity value ranges from (3.1 - 39.5); settings: po; method in brief: as §1
Mus musculus [35] = test: Effective dose by mouse phenyl-p-benzoquinone writhing (PQW)assay after peroral administration; 27.2-42.9; settings: po

COc1cccc(-c2nc(S(=O)(=O)C(F)(F)C(F)F)[nH]c2-c2cccc(OC)c2)c1
ED50 (Mus musculus [1]): 67 mg/kg

O=S(=O)(c1nc(-c2ccccc2Cl)c(-c2ccccc2Cl)[nH]1)C(F)(F)C(F)F
ED50 (Mus musculus [2]): 4.4 mg/kg

O=S(=O)(c1nc(-c2ccc(F)cc2)c(-c2ccccc2)[nH]1)C(F)(F)C(F)F
ED50 (Mus musculus [3]): 0.86 mg/kg
ED50 (Rattus norvegicus [4]): 0.03 mg/kg

COc1ccc2c(c1)c(CC(=O)O)c(C)n2C(=O)c1ccc(Cl)cc1 [INDOMETHACIN]
ED50 (Mus musculus [5]): 0.35 mg/kg

CCCCC1C(=O)N(c2ccccc2)N(c2ccccc2)C1=O [PHENYLBUTAZONE]
ED50 (Mus musculus [6]): 65 mg/kg

O=S(=O)(c1nc(-c2ccc(Cl)c(Cl)c2)c(-c2ccccc2)[nH]1)C(F)(F)F
ED50 (Mus musculus [7]): 16 mg/kg
ED50 (Rattus norvegicus [4]): 0.35 mg/kg

CCCS(=O)(=O)c1nc(-c2ccc(OC)cc2)c(-c2ccc(OC)cc2)[nH]1
ED50 (Mus musculus [8]): 40 mg/kg
ED50 (Rattus norvegicus [4]): 9.5 mg/kg

COc1ccc(-c2nc(S(=O)(=O)C(F)(F)C(Br)Br)[nH]c2-c2ccc(OC)cc2)cc1
ED50 (Rattus norvegicus [4]): > 9 mg/kg
ED50 (Mus musculus [9]): 10.8 mg/kg

C[S+]([O-])c1nc(-c2ccc(Cl)cc2)c(-c2ccc(Cl)cc2)[nH]1 (stereo not drawn)
ED50 (Mus musculus [10]): 49 mg/kg
ED50 (Rattus norvegicus [4]): 2.5 mg/kg

COc1ccc(-c2nc(S(=O)(=O)C(F)(F)C(F)Br)[nH]c2-c2ccc(OC)cc2)cc1 (stereo not drawn)
ED50 (Mus musculus [11]): 0.3 mg/kg

O=S(=O)(CC(F)(F)F)c1nc(-c2ccc(F)cc2)c(-c2ccc(F)cc2)[nH]1
ED50 (Mus musculus [12]): 20 mg/kg

O=S(=O)(c1nc(-c2ccccc2)c(-c2ccccc2)[nH]1)C(F)(F)CF
ED50 (Mus musculus [13]): 5.6 mg/kg
ED50 (Rattus norvegicus [4]): 0.14 mg/kg

O=S(=O)(c1nc(-c2cccc(Cl)c2)c(-c2ccccc2)[nH]1)C(F)(F)C(F)F
ED50 (Mus musculus [14]): 19.8 mg/kg
ED50 (Rattus norvegicus [4]): 0.04 mg/kg

FC(F)(F)CSc1nc(-c2ccccc2)c(-c2ccccc2)[nH]1
ED50 (Mus musculus [15]): > 130 mg/kg
Decrease (Rattus norvegicus [16]): 54%

Cc1ccc(-c2[nH]c(S(=O)(=O)C(F)(F)C(F)F)nc2-c2cccc(Cl)c2)cc1
ED50 (Mus musculus [17]): 49 mg/kg
Decrease (Rattus norvegicus [18]): 36%

COc1ccccc1-c1nc(S(=O)(=O)C(F)(F)C(F)F)[nH]c1-c1ccccc1OC
ED50 (Rattus norvegicus [4]): > 9 mg/kg
ED50 (Mus musculus [19]): 40 mg/kg

COc1ccc(-c2nc(S(=O)(=O)C(F)(F)C(F)I)[nH]c2-c2ccc(OC)cc2)cc1 (stereo not drawn)
ED50 (Mus musculus [20]): 16.7 mg/kg
ED50 (Rattus norvegicus [4]): 5 mg/kg

COc1ccc(-c2[nH]c(SC(F)(F)F)nc2-c2ccc(F)cc2)cc1
ED50 (Mus musculus [21]): 78 mg/kg

O=S(=O)(c1nc(-c2cccc(F)c2)c(-c2ccccc2)[nH]1)C(F)(F)C(F)F
ED50 (Mus musculus [22]): 2 mg/kg

O=[N+]([O-])c1ccc(-c2[nH]c(S(=O)(=O)C(F)(F)C(F)F)nc2-c2ccc(F)cc2)cc1
ED50 (Mus musculus [23]): 21.6 mg/kg
ED50 (Rattus norvegicus [4]): 0.37 mg/kg

C=CSc1nc(-c2ccc(OC)cc2)c(-c2ccc(OC)cc2)[nH]1
ED50 (Mus musculus [24]): 34 mg/kg
ED50 (Rattus norvegicus [4]): 12 mg/kg

COc1ccc(-c2nc(S(=O)(=O)C(F)(F)CF)[nH]c2-c2ccc(OC)cc2)cc1
ED50 (Mus musculus [25]): 0.53 mg/kg

COc1ccc(-c2nc(SC(F)(F)C(F)Br)[nH]c2-c2ccc(OC)cc2)cc1 (stereo not drawn)
ED50 (Mus musculus [26]): 59 mg/kg
ED50 (Rattus norvegicus [4]): 10 mg/kg

FC(F)Sc1nc(-c2ccc(Cl)cc2)c(-c2ccc(Cl)cc2)[nH]1
ED50 (Mus musculus [27]): 78 mg/kg

COc1ccc(-c2nc(SC(F)F)[nH]c2-c2ccc(OC)cc2)cc1
ED50 (Mus musculus [28]): 112 mg/kg

CS(=O)(=O)c1nc(-c2cccc(Cl)c2)c(-c2ccccc2)[nH]1
ED50 (Mus musculus [15]): > 130 mg/kg
Decrease (Rattus norvegicus [29]): 55%

COc1ccc(-c2nc(SC(F)(F)C(F)F)[nH]c2-c2ccc(OC)cc2)cc1
ED50 (Mus musculus [30]): 45 mg/kg
ED50 (Rattus norvegicus [4]): 4.5 mg/kg

CCC[S+]([O-])c1nc(-c2ccc(OC)cc2)c(-c2ccc(OC)cc2)[nH]1 (stereo not drawn)
ED50 (Mus musculus [31]): 40 mg/kg
ED50 (Rattus norvegicus [4]): 15 mg/kg

O=S(=O)(CC(F)(F)F)c1nc(-c2ccc(Cl)cc2)c(-c2ccc(Cl)cc2)[nH]1
ED50 (Mus musculus [32]): 10 mg/kg
ED50 (Rattus norvegicus [4]): 10 mg/kg

Cc1ccc(-c2[nH]c(S(=O)(=O)C(F)(F)C(F)F)nc2-c2ccccc2)cc1
ED50 (Mus musculus [33]): 5.5 mg/kg
ED50 (Rattus norvegicus [4]): 0.8 mg/kg

[O-][S+](c1nc(-c2ccc(Cl)cc2)c(-c2ccc(Cl)cc2)[nH]1)C(F)(F)C(F)F (stereo not drawn)
ED50 (Mus musculus [34]): 11 mg/kg
ED50 (Rattus norvegicus [4]): 0.22 mg/kg

O=S(=O)(c1nc(-c2ccccc2)c(-c2ccccc2)[nH]1)C(F)(F)C(Cl)Cl
ED50 (Rattus norvegicus [4]): 1.7 mg/kg
ED50 (Mus musculus [35]): 34.2 mg/kg
